Most compounds without a hit are left out; they make up all but 3.3% or so of the library.
CendR NRP1 mod: modulators of CendR peptide binding to NRP-1, primary screen, biochemical, fluorescence polarization, uHTS | 360,000 tested, 0.85% active | inhibition, % at 25 µM | FAM-RPARPAR peptide binding to NRP-1 | AID 602438, 2012 | Neuropilin-1 (Homo sapiens), O14786;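 active = inhibition or corrected inhibition above about 18%, plus a signal ratio from 0.5 to 1.5, limit read from the data, passing the limit was not always enough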
Myeloid diff 2: induction of myeloid progenitor differentiation, primary screen, cell-based, flow cytometry, MLPCN library. ER-HoxA9 myeloid progenitors, lysozyme-GFP differentiation. calls only at 10 µM. 360,000 tested, 1% active. AID 624256, 2012;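 active = normalized GFP-positive differentiation at or above the plate's own cutoff, the solvent-only control mean plus 3 SD; inconclusive = no clear call, values can overlap the other calls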;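 also: cells exposed to compound for four days before flow analysis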
Arrestin-AP2 inh: inhibitors of beta-arrestin/AP2 binding, primary screen, biochemical, GPCR trafficking, flow cytometry | beta-arrestin 1 C-terminal peptide binding to AP2 beta2-adaptin appendage (human) | inhibition, % at 10 µM | 340,000 tested, 0.31% active | AID 504490, 2011 | FITC-arrestin peptide / GST-AP2 beads; AP2 beta2 appendage carries R879A mutation;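 active = inhibition above a set limit, near 3 SD of compounds lacking own fluorescence, cut at about 54% in these data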;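 also: plate controls were DMSO wells for no effect and 5 µM unlabelled arrestin peptide for full effect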
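test system = AP2 appendage R879A on GSH beads | buffer or medium = PBS plus Tween 20 (0.05%) and BSA (0.1%) | incubation = 12 min plus 1 h, RT | detection = bead flow cytometry, FITC channel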
ABCB6 inh MLPCN: ABCB6 transporter inhibitors, primary screen, K562-ABCB6 cells, flow cytometry, MLPCN library. fluorescence ratio to DMSO, % at 10 µM. ATP-binding cassette sub-family B member 6 (Homo sapiens), Q9NP58. K562-ABCB6 porphyrin accumulation, 1 h; stronger effect = lower value. 360,000 tested, 0.19% active;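 active = fluorescence ratio to DMSO below 75%, the collection mean minus 3 SD; inconclusive = too few cells collected in the well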;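 also: signal is porphyrin accumulated inside mitochondria; 100% equals median channel fluorescence of DMSO control wells; lower ratio means ABCB6 inhibition with less porphyrin fluorescence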
ATG4B inh: ATG4B protease inhibitors, primary screen, biochemical, fluorescence, uHTS; 340,000 tested, 0.51% active; inhibition, % at 8.33 µM; ATG4B cleavage of LC3-PLA2, NBD-HPC fluorescence, 1 h; in the data active = inhibition above about 40%
Target sequence (Q9Y4P1 whole entry, looked up): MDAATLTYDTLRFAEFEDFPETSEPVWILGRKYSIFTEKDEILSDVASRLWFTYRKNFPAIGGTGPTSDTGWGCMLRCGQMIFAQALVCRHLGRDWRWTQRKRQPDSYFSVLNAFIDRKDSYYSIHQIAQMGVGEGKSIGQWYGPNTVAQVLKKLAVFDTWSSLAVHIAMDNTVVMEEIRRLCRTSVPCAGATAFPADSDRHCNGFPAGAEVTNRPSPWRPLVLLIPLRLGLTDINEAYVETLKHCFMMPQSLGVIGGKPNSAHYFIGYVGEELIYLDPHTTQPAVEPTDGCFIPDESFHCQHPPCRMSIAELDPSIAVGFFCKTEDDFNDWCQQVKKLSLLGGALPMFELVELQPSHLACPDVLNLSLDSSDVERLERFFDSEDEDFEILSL
Granule exo inh: LAMP-1 surface exposure blockers, TALL-104 cells – cell-based, flow cytometry, MLPCN library, primary screen; inhibition, % at 10 µM; TALL-104 LAMP-1 surface exposure; cells stimulated with thapsigargin and PMA; 360,000 tested, 0.66% active;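 active = inhibition above about 55%, limit read from the data; inconclusive = no clear call, values can overlap the other calls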
Myeloid diff: inducers of myeloid progenitor differentiation, confirmation, cell-based, GFP/Mac1 flow cytometry, cherry pick 01. 2,300 tested, 2% active. shares compounds with Myeloid diff 2. calls only. ER-HoxA9 myeloid progenitors, GFP/Mac1 double-positive flow;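 active = share of green or green-and-red cells above 9 and 9% in run 1 or 4 and 3% in run 2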
GFP autofluor: compound fluorescence in myeloid differentiation counter-screen; 2,300 tested, 7.4% active; shares compounds with Myeloid diff 2; fluorescence response, % (concentration not given with the values); ER-HoxA9 myeloid progenitors, no estrogen, GFP autofluorescence flow cytometry; vehicle wells 0%, positive control 100%;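 active = over 5% cells positive for green fluorescent reporter, or over 2% positive for both it and APC stain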;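 also: range taken on the double positive population between DMSO and positive control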
* marks the source's active call; other numbers are inactive results; i = inactive; ? = inconclusive; nt = not tested or not shown; + = active, no number.

SMILES | CendR NRP1 mod | Myeloid diff 2 | Arrestin-AP2 inh | ABCB6 inh MLPCN | ATG4B inh | Granule exo inh | Myeloid diff | GFP autofluor
C[C@]12C=CC(=O)C=C1CC[C@H]1[C@@H]3C[C@@H](O)[C@](O)(C(=O)CO)[C@@]3(C)C[C@H](O)[C@@]12F | -10 | i | 0 | 97 | 3 | 2 | i | 0
O=C(Cc1ccccc1)N1CCN=C1SCc1ccc([N+](=O)[O-])cc1 | -10 | i | 6 | 100 | -4 | -1 | nt | nt
Brc1ccc(-c2csc3[n+]2CCCCC3)cc1 | 1 | + | -9 | 100 | -6 | -2 | + | 0
COc1ccc(CNCc2cc(Cl)ccc2O)cc1 | -5 | i | -3 | 99 | 0 | -1 | i | 0
CC(SC(C)C(=O)NN=Cc1ccc(F)cc1)C(=O)NN=Cc1ccc(F)cc1 (centres undefined) | 5 | i | -7 | 98 | -7 | -1 | nt | nt
Cc1cc(C)nc(NNC(=O)NC2CCCCC2)n1 | 0 | i | 5 | 101 | -13 | -3 | nt | nt
COc1ccc(Cn2c(=O)c3[nH]cnc3n(-c3ccccc3C)c2=O)cc1 | 13 | i | 10 | 102 | 2 | 12 | i | 2
COc1cc(/C=N\Nc2ccc([N+](=O)[O-])cc2)ccc1OCC(=O)Nc1ccc(C)c(C)c1 | -88 | i | 0 | 200 | -7 | -7 | i | 0
Cc1ccc(C)c(S(=O)(=O)N2CCN(C(=O)c3ccnn3C)CC2)c1 | -9 | i | -16 | 105 | -5 | 0 | nt | nt
CC1(C(=O)NS(=O)(=O)c2ccc(Cl)cc2)CCN1C(=O)C1(c2ccccc2)CCCC1 (centres undefined) | -10 | i | nt | 101 | nt | 6 | nt | nt
CC(Oc1ccc(-c2ccccc2)c(F)c1)c1ccn(S(=O)(=O)c2ccc(F)cc2)n1 (centres undefined) | 15 | i | 24 | 96 | -2 | 4 | i | 1
O=C(Nc1ccc2nc(C3CC3)n(Cc3ccc(F)cc3)c(=O)c2c1)c1ccco1 | 14 | + | 9 | 98 | 28 | 10 | i | 0
Cc1cc(C(=O)Nc2nccs2)c2cc(F)ccc2n1 | -8 | i | 22 | 100 | 0 | 17 | i | 0
O=C(CCNC(=O)c1ccc([N+](=O)[O-])cc1)NCc1ccco1 | 2 | i | 2 | 94 | 4 | 0 | nt | nt
CC1CCCCC1NC(=O)CSc1nc2ccccc2c(=O)n1Cc1ccco1 (centres undefined) | 4 | + | 7 | 108 | -1 | 3 | i | 0
O=C(COC(=O)/C=C/c1ccc(OC(F)F)cc1)NC1CCCCCCC1 | 4 | i | -8 | 100 | 6 | -4 | nt | nt
CC(C)n1c(-c2ccccc2F)n[nH]c1=S | -11 | i | 22 | 83 | 4 | -2 | i | 85*
CCn1cc([N+](=O)[O-])c(C(=O)N2CCCCCC2)n1 | -11 | i | -3 | 100 | 8 | -2 | nt | nt
Cc1ccc(OC(=O)CCN2C(=O)c3ccccc3C2=O)cc1C | 2 | i | -16 | 98 | 10 | 6 | nt | nt
N#Cc1c(C(F)(F)F)cc(-c2ccccc2)nc1SCC(=O)Nc1sc2c(c1C#N)CCC2 | 2 | i | -5 | 112 | -3 | -2 | i | 0
CC(C)CCNC(=O)CN(C(=O)Cn1nnc(-c2ccccc2F)n1)c1cccc2c1CCCC2 | -6 | i | -6 | 100 | 34 | 2 | nt | nt
COc1ccc(CCNc2c(C)c(C)nc3ncnn23)cc1 | 2 | i | 5 | 98 | 1 | 1 | i | 0
CCCCCCC[C@@H](C/C=C/CCC(=O)N(C)C/C(=C/Cl)C/C(=C\C(=O)N1C[C@H](O)CC1=O)OC)OC | 6 | i | -6 | 100 | -13 | 3 | i | 5
O=C1CCC(c2ccc3ccccc3c2)O1 (centres undefined) | 2 | i | 29 | 99 | -10 | -9 | i | 2
Cc1ccc(F)c(C2C3C=CCC(c4cccc(-c5ccc(N(C)C)cc5)c4)C3C(=O)N2Cc2ccccc2)c1 (centres undefined) | 10 | i | 10 | 98 | 1 | -1 | nt | nt
SMILES | CendR NRP1 mod | Myeloid diff 2 | Arrestin-AP2 inh | ABCB6 inh MLPCN | ATG4B inh | Granule exo inh | Myeloid diff | GFP autofluor
CC1=Nc2nc(N3CCCCC3)c(C#N)c3c4c(nc(c23)N1)N(c1ccc(C(C)C)cc1)C(=O)C4 | -55 | + | -2 | 99 | 0 | 0 | i | 0
O=C(N/N=C/c1ccc([N+](=O)[O-])o1)c1ccc2c(c1)OCO2 | -7 | i | 24 | 99 | -7 | 6 | i | 0
Cc1ccc(C2=NN(S(C)(=O)=O)C(c3cccs3)C2)cc1 (centres undefined) | 5 | i | -7 | 95 | -2 | 1 | i | 0
CCOc1ncccc1C(=O)NCc1ccccc1F | -2 | i | -3 | 95 | 0 | 1 | nt | nt
Cn1cc(CN(CCCN2CCOCC2)C(=S)Nc2cccc(Cl)c2)c2ccccc21 | -6 | + | 6 | 93 | -15 | 50 | i | 0
Cc1ccc(N(C(=O)CNC(=O)c2ccco2)C(C(=O)NC2CCCCC2)c2cccnc2)c(C)c1 (centres undefined) | -1 | i | -1 | 95 | -7 | -3 | nt | nt
N/C(Cc1ccc(Cl)c(Cl)c1)=N\OC(=O)c1cccs1 | 7 | i | 29 | 103 | 5 | 6 | nt | nt
CCOC(=O)C1CCN(C(=O)COc2ccc(Cl)cc2C)CC1 | 6 | i | -3 | 101 | -2 | -4 | nt | nt
O=C(Cc1ccccc1)Nc1ccc(NC(=O)c2ccco2)cc1Cl | 0 | i | 3 | 101 | 13 | 11 | nt | nt
CCN(CC)c1ccc2cc(S(=O)(=O)c3ccc(Cl)cc3)c(=O)oc2c1 | 143 | i | 16 | 102 | -9 | -2 | i | 1
Cc1ccc(OCCn2c(C)nc3ccccc32)cc1 | -14 | i | 11 | 99 | -2 | -15 | i | 0

Assay outcomes as filed in PubChem BioAssay.
